# Most compounds without a hit are left out; they make up all but 1.7% or so of the library.
# SR-BI uptake up: activators of SR-BI mediated DiI-HDL uptake, primary screen, ldlA[mSR-BI] CHO cells, DiI fluorescence; 3 h; 100 = double the neutral-control signal; activation, % at 12.5 µM; 320,000 compounds, 0.096% hits;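 active = mean replicate activation of at least 60% and every replicate at or above 60%; inconclusive = mean or all-replicate condition met, but not both; inactive = mean below 60% and not all replicates reaching 60%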;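 note: 0% = median plate neutral-control signal and 100% = twice that signal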
#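 Material: SR-BI-overexpressing, LDLR-lacking CHO cells | Dosing: Single compound concentration, delivered by pin transfer | Probe or stimulus: Labelled HDL, 10 µg/mL | Signal: Bottom-read cell fluorescence after medium removal, ex 550/em 595 nm | Schedule: 3 h, 37 °C | Evaluation: HDL uptake via cellular fluorescence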
# NTR1 ag: agonists of human NTR1, primary screen, imaging, U2OS cells, beta-arrestin-GFP, high content; Neurotensin receptor type 1 (Homo sapiens), P30989; NTR1-U2OS beta-arrestin-GFP spot imaging, agonist mode; activation, % at 20 µM; 330,000 compounds, 0.17% hits; AID 493036, 2011;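 active = activation at or above 40% of the spot to cytoplasm intensity ratio, with at least 20 cells analyzed; inconclusive = wells under 20 cells, flagged as cytotoxic or low count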;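 note: 0% = DMSO without peptide and 100% = 100 nM NTR1 peptide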
# CaV13 ICDI inh: Disruptors of the CACNA1D IQ motif to Ca2+-dependent inactivation inhibitor domain association, primary screening, Förster resonance energy transfer in intact living … | AID 743397 | inhibition, % at 12.3 µM | 340,000 compounds, 0.098% hits | HEK cells, CFP/YFP FRET ICDI-IQ, plate reader, 10 min; percent FRET-ratio fall versus neutral wells;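 active = mean replicate inhibition of at least 30% and at least 1% of replicates passing that level; inconclusive = only one of the two criteria is met; inactive = neither criterion is met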;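 note: 0% = median of the neutral control wells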
# Vif inh: HIV Vif self-association inhibitors, primary screen, imaging, HEK293T, single point. HEK293T cells, Vif self-association by quenched fluorescence, 24 h. inhibition, % at 7.49 µM. 340,000 compounds, 0.35% hits; in the data active = inhibition above about 50%, passing the limit was not always enough; inconclusive = no clear call, values can overlap the other calls; inactive = below about 31%
# V-ATPase pHluor: regulators of yeast V-ATPase proton pumping, primary screen, pHLuorin cytosolic pH fluorescence; response, % at 10 µM; S. cerevisiae; 350,000 compounds, 0.37% hits; in the data active = response mostly above about 7.3%, no sharp cut-off; inactive = mostly below about 5.4%; note: actives read high
# SR-BI DiI inh: inhibitors of SR-BI mediated HDL lipid uptake, primary screen, ldlA[mSR-BI] cells, fluorescence, single point; ldlA[mSR-BI] CHO cells, DiI-HDL uptake fluorescence, 3 h; inhibition, % at 12.5 µM; 320,000 compounds, 0.96% hits; AID 488896, 2010;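 active = mean replicate inhibition of at least 70% and a set share of replicates each scoring 70 or more; inconclusive = meets just one of the two criteria; inactive = fails both criteria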;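 note: 0% = median of neutral control wells and 100% = median of positive control wells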
# Target sequence (Q61009 whole entry, looked up): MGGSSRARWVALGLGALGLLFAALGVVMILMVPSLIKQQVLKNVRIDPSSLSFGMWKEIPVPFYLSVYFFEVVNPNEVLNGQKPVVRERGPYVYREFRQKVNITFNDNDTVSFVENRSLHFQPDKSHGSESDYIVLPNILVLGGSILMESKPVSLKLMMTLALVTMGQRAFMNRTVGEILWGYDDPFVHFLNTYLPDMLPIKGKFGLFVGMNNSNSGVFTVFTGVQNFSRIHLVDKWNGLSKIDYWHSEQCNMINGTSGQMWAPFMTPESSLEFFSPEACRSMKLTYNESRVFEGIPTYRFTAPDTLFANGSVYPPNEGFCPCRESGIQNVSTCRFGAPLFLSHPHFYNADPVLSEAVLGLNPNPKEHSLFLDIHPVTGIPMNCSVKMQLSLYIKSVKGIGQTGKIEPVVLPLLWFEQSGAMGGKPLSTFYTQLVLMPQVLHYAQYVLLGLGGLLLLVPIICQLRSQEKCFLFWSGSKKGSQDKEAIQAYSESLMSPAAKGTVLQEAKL
# Starred values were filed as active, the others as inactive; u = inconclusive; x = no result given.
SMILES,SR-BI uptake up,NTR1 ag,CaV13 ICDI inh,Vif inh,V-ATPase pHluor,SR-BI DiI inh
CC(=O)C1=C(C)N(Cc2ccc(Br)cc2)C(=S)NC1c1ccc(F)cc1 (stereo not given),x,x,-3,x,x,x
Nc1nc2c(ncn2[C@@H]2O[C@H](C(=O)N[C@@H](Cc3ccccc3)C(=O)NCC3CCCCC3)[C@@H](O)[C@H]2O)c(=O)[nH]1,x,x,-9,x,x,x
COc1cc([N+](=O)[O-])ccc1NC(=O)CSc1nc2ccccc2n1-c1ccccc1,x,2,3,x,x,x
Cn1c(=O)c(C(=O)Nc2ncccc2O)c(O)c2ccccc21,13,-1,-4,6,10,-13
O=[N+]([O-])c1ccc(Cl)c(/C=N/n2c(COc3ccccc3)n[nH]c2=S)c1,-6,9,-6,-6,-4,6
CCCNc1nc(N)nc(-c2cc(Cl)ccc2OC)n1,5,0,0,8,2,-5
O=S(=O)(c1ccccc1)N1CCN(CCc2ccccc2)CC1,-7,1,-5,-14,-4,7
Cc1ccnc(N/C=C(\C#N)c2nc(-c3cccc(Br)c3)cs2)c1,-48,2,x,91*,0,48
CCOc1ccc(-c2cc3cc(OC)c(OC)cc3c(C)n2)cc1,-74,5,-5,-2,-3,74*
Nc1nnc(SCC(=O)Nc2ccc(Cl)c(C(=O)O)c2)s1,2,0,-4,4,0,-2
COc1ccc([C@H]2CC(=O)C=C(c3cc4ccccc4s3)C2)cc1,-33,2,-2,51*,0,33
NC(=O)NCCC1=CCCCC1,93*,0,x,2,-4,-93
Cc1ccc(S(=O)(=O)N2CCC(C(=O)NNC(=O)c3ccccc3O)CC2)cc1,-81,0,-6,-2,-5,81*
COc1ccc(C)cc1Nc1n[n+](-c2ccccc2)c(-c2ccc(OC)c(OC)c2OC)s1,-37,0,-10,x,1,37
Cc1cc(NC(=O)CSc2nc3c(sc4ccccc43)c(=O)n2CCCN2CCOCC2)n[nH]1,20,0,-6,94*,2,-20
CC12CCC(=O)C=C1CCC1C2C(O)CC2(C)C1CCC2(O)C(=O)CO (stereo not given),-5,2,-5,50*,-2,5
O=C(NC1=NCCS1)c1ccc(Cl)c(S(=O)(=O)N2CCCCCC2)c1,-9,0,-7,-11,1,9
COc1cc(C(=O)OCCN2CCOCC2)cc(OC)c1OC,7,1,-8,0,5,-7
Cc1c(NC(=O)CSc2ccc(Cl)cc2)cccc1-c1nc2cc(Cl)ccc2o1,-29,19,-5,-13,-2,29
COc1ccc(/C=C\C(=O)NCC(=O)N/N=C/c2cccc(OC)c2O)cc1,11,15,-3,-4,-4,-11
O=C(NCC1CCCO1)c1ccc(N2CCCCC2)c([N+](=O)[O-])c1 (stereo not given),-14,0,-7,5,-1,14
Cc1ccc(C(C)C)c(OCc2ccc(C(=O)N/N=C/c3ccc(O)c(O)c3)cc2)c1,-82,1,-6,-1,-3,82*
O=C(CCSCc1ccccc1Cl)NC1CCCCC1,6,-1,-2,-5,1,-6
O=C(Cn1cnc2ccccc2c1=O)c1ccc(OC(F)F)cc1,-6,-1,-4,15,-2,6
COc1cccc(-c2nc3ccccc3s2)c1O,-13,5,-3,-1,-3,13
SMILES,SR-BI uptake up,NTR1 ag,CaV13 ICDI inh,Vif inh,V-ATPase pHluor,SR-BI DiI inh
COc1cccc(CN(C)C(=O)C2CC(=O)N(c3ccc4c(c3)OCCO4)C2)c1 (stereo not given),18,0,-4,9,-2,-18
O=C(CCCOc1ccc(Cl)cc1Cl)N/N=C/c1cccc([N+](=O)[O-])c1,330*,8,5,-8,1,-330
Fc1ccc(/C=C2\CCCC3=C2Nc2ncnn2C3c2ccc(F)cc2)cc1 (stereo not given),-23,46*,-4,-2,6,23
Cc1cccc(C(=O)NNC(=O)c2ccc3ccccc3c2)c1,4,x,-6,-11,-1,-4
COc1cccc(CNC(=O)Cc2csc(NC(=O)Nc3ccccc3OC)n2)c1,-78,0,-4,-2,-2,78*
CC1(C)Oc2ccc(C(=O)N/N=C/c3ccc(O)cc3)cc2NC1=O,x,0,-5,109*,1,x
COc1ccc(/C=C/C(=O)NCC(=O)N/N=C/c2cc(Br)ccc2OCc2ccccc2)cc1,-79,1,-1,-5,-1,79*
Nc1ncnc2c1ncn2[C@@H]1O[C@H](CNS(=O)(=O)c2cc(S(=O)(=O)c3ccccc3)cs2)[C@@H](O)[C@H]1O,130*,4,-7,x,-2,-131
Cc1ccc(C)c(OCCC(=O)N2CCN(S(=O)(=O)c3ccc([N+](=O)[O-])cc3)CC2)c1,-2,-1,-2,11,2,2
Cc1cc(NC(=O)c2cccnc2Cl)ccc1NC(=O)c1cc2ccccc2o1,-77,1,-4,-4,-1,77*
O=C(N/N=C/c1ccc[nH]1)c1cc(-c2ccc(Cl)cc2)nc2ccccc12,-93,5,-5,-3,-4,93*
C[C@H]1CN([C@@H](C)CO)C(=O)c2cccc(NC(=O)Nc3ccc(C(F)(F)F)cc3)c2O[C@@H]1CN(C)Cc1ccc(Cl)c(Cl)c1,-75,17,-6,-7,0,75*
CC(C)OC(=O)c1c2nc3ccccc3nc2n2c1[nH]c(=O)c1ccccc12,x,3,x,x,x,x
COc1cc(-c2nnc(SCC(=O)N3c4ccccc4Sc4ccccc43)o2)cc(OC)c1OC,-61,2,x,6,1,61
O=C(NN=Cc1cc([N+](=O)[O-])ccc1O)c1cccc2ccccc12,-134,x,-5,11,0,134*
COc1cc(/C=C/C(=O)Nc2ccc(C(C)=O)cc2)cc(OC)c1OC,-75,1,-5,0,2,75*
O=C(Nc1ccc(F)c(Cl)c1)c1csc([C@H]2C[C@H](O)[C@@H](CO)O2)n1,x,x,-6,54*,x,x
Cc1cc(C(=O)N/N=C/c2ccc([N+](=O)[O-])cc2)c2ccccc2n1,-23,0,-5,-2,3,23
CCOC(=O)CN1C(=O)N[C@@H](c2ccccc2)C(C(C)=O)=C1C,13,0,x,-9,4,-13
